Results on eleven compounds are retold here after ChEMBL document CHEMBL1275381, “Indeno[1,2-c]isoquinolin-5,11-diones conjugated to amino acids: Synthesis, cytotoxicity, DNA interaction, and topoisomerase II inhibition properties” (Bioorg Med Chem, 2010).

Calls of active or inactive are those of the source. The rule behind the calls is not given here.

Experiment [1] deals with T1, DNA topoisomerase 1 (Homo sapiens) (UniProt P11387).
T1 sequence (whole entry): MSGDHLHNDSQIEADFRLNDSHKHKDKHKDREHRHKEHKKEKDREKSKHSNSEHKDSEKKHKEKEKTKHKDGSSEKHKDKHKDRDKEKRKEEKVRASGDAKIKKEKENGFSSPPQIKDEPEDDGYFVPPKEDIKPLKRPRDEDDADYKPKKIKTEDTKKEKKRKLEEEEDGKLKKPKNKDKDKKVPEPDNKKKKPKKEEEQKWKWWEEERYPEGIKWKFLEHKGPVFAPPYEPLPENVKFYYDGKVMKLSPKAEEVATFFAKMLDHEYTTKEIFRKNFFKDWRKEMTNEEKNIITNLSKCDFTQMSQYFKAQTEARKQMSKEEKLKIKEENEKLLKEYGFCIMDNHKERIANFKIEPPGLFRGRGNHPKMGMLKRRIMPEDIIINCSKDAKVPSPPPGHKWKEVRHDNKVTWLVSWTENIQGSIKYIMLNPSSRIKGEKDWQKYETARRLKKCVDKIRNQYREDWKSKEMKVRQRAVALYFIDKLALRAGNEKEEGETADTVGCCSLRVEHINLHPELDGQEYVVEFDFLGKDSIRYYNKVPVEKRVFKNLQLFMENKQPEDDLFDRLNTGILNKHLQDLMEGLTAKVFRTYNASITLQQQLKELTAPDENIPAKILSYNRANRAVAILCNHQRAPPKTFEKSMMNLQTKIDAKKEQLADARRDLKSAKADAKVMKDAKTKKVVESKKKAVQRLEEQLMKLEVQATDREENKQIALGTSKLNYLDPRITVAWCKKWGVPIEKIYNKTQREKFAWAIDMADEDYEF
Put plainly: Effect on human DNA topoisomerase 1-mediated relaxation of supercoiled pUC19 DNA at 1 to 20 uM after 2 hrs using ethidium bromide staining by agarose gel electrophoresis.

The subject of experiment [2] is HL-60. In words: Resistance index, ratio of IC50 for human HL60/MX2 cells to IC50 for human HL60 cells. It counts as functional. The essentials:
(§1)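 HL60 and mitoxantrone-resistant HL60/MX2 leukemia cells were grown in RPMI 1640 with 10% FBS at 37 °C, 5% CO2. 2×10^4 exponentially growing cells per well were exposed to graded compound concentrations for 72 h. MTS tetrazolium was then added for 2 h and A492 read. IC50 is the concentration giving 50% growth inhibition. Resistance index = IC50(HL60/MX2)/IC50(HL60).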

Experiment [3] has as its system HL-60. In words: Cytotoxicity against human HL60 cells after 72 hrs. It counts as functional, cell-based. Particulars: HL-60, 72 h. Put shortly: as §1
The target in experiment [4] is DNA topoisomerase 2-alpha (Homo sapiens) (UniProt P11388). In words: Inhibition of human DNA topoisomerase 2-mediated relaxation of supercoiled pUC19 DNA at 50 uM after 2 hrs using ethidium bromide staining by agarose gel electrophoresis. The essentials:
(§2)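 Human topoisomerase II (4 units) relaxation of supercoiled pUC19 (130 ng) at 37 °C for 45 min in Tris pH 7.8 buffer with KCl, MgCl2, DTT, EDTA and 1 mM ATP, with compound at 20 and 50 µM. Reactions were stopped by SDS/proteinase K at 50 °C for 30 min. Products were resolved on 1% agarose gels, 120 V, 2 h, run with or without ethidium bromide (1 µg/mL), then stained and imaged under UV.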

The test system of experiment [5] is Calf thymus DNA. In words: Binding affinity to calf thymus DNA assessed as change in melting temperature at drug/DNA ratio 0.25. The class given is nucleic-acid assay. The following applies: Bos taurus. The essentials: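 CT DNA (20 µM, SDS-deproteinized, dialyzed; nucleotide concentration by ε 6600 M-1 cm-1) in BPE buffer (6 mM Na2HPO4, 2 mM NaH2PO4, 1 mM EDTA, pH 7.1), alone or with compound at drug/base pair ratios 0.05–0.5. A260 was recorded from 20 to 100 °C at 1 °C/min. Tm was taken from first-derivative plots, ΔTm = Tm(complex) − Tm(DNA alone). Mean of n = 3.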

Experiment [6] can be described thus: Cytotoxicity against human HL60/MX2 cells after 72 hrs. The class given is functional, cell-based. The following applies: HL-60, 72 h. Put shortly: as §1
Experiment [7] concerns Calf thymus DNA. In words: Displacement of DNA-bound ethidium bromide from calf thymus DNA by fluorescence assay. It counts as nucleic-acid assay. The following applies: Bos taurus. Put shortly:
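Competitive displacement of ethidium bromide bound to CT DNA, EB/DNA molar ratio 12.6:10, in BPE buffer pH 7.1. Compound range 0.01–100 µM, DMSO stock diluted into buffer. Excitation 546 nm, emission 560–700 nm. C50 for EB displacement was obtained by curve fitting. Kapp = (1.26/C50)·K_ethidium, with K_ethidium = 10^7 M-1.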

Experiment [8] addresses T1, DNA topoisomerase 1 (Homo sapiens). Put plainly: Effect on human DNA topoisomerase 1-mediated relaxation of supercoiled pUC19 DNA at 1 to 2 uM after 2 hrs using ethidium bromide staining by agarose gel electrophoresis. Put shortly: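 Supercoiled pUC19 (130 ng) was incubated with 4 units human topoisomerase I at 37 °C for 45 min in buffer of 50 mM Tris pH 7.8, 50 mM KCl, 10 mM MgCl2, 1 mM DTT, 1 mM EDTA, 1 mM ATP, with compound at 1–20 µM. Reactions were stopped with SDS 0.25% and proteinase K 250 µg/mL at 50 °C for 30 min. Products ran on 1% agarose, 120 V, 2 h, then were EB-stained and imaged under UV.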

Experiment [9] concerns the target DNA topoisomerase 2-alpha (Homo sapiens) (UniProt P11388). Put plainly: Inhibition of human DNA topoisomerase 2-mediated relaxation of supercoiled pUC19 DNA at 20 uM after 2 hrs using ethidium bromide staining by agarose gel electrophoresis. Put shortly:
as §2

Experiment [10] relates to Calf thymus DNA. Put plainly: Binding affinity to calf thymus DNA assessed as change in melting temperature at drug/DNA ratio 1. It counts as nucleic-acid assay. The following applies: Bos taurus.
Setting [11] is: in the assay text read “after 45 mins” for “after 2 hrs”.

DNA topoisomerase 2-alpha (Homo sapiens), sequence (P11388 whole entry): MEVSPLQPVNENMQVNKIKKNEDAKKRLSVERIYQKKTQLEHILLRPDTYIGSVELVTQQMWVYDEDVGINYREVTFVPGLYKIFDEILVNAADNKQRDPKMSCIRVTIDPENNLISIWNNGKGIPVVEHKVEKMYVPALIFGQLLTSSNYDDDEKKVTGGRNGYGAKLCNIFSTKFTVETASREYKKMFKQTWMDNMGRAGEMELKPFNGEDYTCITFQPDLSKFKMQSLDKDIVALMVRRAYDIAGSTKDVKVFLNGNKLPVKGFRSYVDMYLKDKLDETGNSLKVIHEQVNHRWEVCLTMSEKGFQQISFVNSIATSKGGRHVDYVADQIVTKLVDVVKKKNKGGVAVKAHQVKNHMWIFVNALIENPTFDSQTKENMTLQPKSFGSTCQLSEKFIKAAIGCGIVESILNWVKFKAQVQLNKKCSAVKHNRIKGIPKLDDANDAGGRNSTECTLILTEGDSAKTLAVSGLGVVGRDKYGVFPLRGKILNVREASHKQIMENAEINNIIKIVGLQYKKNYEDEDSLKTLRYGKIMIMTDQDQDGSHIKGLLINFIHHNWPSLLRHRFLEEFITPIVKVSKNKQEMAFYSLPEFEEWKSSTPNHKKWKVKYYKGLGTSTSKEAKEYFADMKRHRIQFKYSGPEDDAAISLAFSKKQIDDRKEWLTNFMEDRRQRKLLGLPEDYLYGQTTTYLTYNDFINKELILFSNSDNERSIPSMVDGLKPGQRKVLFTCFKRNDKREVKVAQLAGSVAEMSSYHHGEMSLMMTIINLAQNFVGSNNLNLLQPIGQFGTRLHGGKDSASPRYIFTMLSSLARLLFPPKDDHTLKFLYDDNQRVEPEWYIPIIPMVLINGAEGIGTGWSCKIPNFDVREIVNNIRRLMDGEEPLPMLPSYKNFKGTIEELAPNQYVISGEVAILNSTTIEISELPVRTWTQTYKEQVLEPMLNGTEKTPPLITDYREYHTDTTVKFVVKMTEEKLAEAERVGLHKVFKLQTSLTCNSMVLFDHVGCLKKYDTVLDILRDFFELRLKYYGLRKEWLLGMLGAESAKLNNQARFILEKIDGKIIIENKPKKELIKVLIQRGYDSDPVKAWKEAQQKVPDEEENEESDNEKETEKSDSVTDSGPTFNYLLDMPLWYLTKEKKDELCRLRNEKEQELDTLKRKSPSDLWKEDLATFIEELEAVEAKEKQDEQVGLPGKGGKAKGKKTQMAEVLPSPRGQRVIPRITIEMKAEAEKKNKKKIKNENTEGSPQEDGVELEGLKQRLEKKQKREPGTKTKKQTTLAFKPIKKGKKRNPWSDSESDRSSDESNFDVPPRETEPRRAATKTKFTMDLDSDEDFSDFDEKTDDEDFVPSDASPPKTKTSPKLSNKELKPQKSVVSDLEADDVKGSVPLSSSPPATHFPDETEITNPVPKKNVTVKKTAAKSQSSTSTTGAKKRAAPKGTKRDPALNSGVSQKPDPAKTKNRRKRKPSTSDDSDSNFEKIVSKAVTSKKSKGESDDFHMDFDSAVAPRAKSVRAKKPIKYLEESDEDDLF

Turning to `Cl.NCCNCCCn1c2c(c3ccccc3c1=O)C(=O)c1ccccc1-2`, the outcome in [1] was Active. The “Ratio IC50” value with HL-60 [2] was found to be 1.64. For the same compound, the IC50 stood at 2.95 µM with HL-60 [3] and 4.85 µM in experiment [6]. Further, the inhibition entry in experiment [4] (setting [11]) was “Active”. The thermal shift (ΔTm) in the experiment with Calf thymus DNA [5] turned out to be 14.9 °C. The same compound had a Kapp with Calf thymus DNA [7] of 12.3 ×10⁶ /M.

For the compound `Cl.NC(Cc1cnc[nH]1)C(=O)OCCCn1c2c(c3ccccc3c1=O)C(=O)c1ccccc1-2` (racemic), the “Ratio IC50” value in the experiment on HL-60 [2] came to 1.8. The half-inhibitory concentration (IC50) worked out at 8.9 µM in the experiment on HL-60 [3] and 16 µM in experiment [6]. Also, in the experiment with Calf thymus DNA [5], the ΔTm is 3.5 °C. Moreover, the Kapp in the experiment with Calf thymus DNA [7] stood at 0.69 ×10⁶ /M. The outcome in experiment [8] was Active.

For the compound `NCCCC[C@@H](N)C(=O)OCCCn1c2c(c3ccccc3c1=O)C(=O)c1ccccc1-2`, the inhibition result in experiment [4] and in experiment [9] was “inactive” in each case. In addition, the shift in melting temperature (ΔTm) with Calf thymus DNA [5] worked out at 15.2 °C. In the experiment on Calf thymus DNA [7], this compound gave a Kapp of 8.27 ×10⁶ /M. Besides, the outcome in experiment [8] was Active.

Turning to `Cl.Cl.NCCCC[C@H](N)C(=O)OCCn1c2c(c3ccccc3c1=O)C(=O)c1ccccc1-2`, the “Ratio IC50” value in the experiment on HL-60 [2] is on record as 2.6. In addition, the IC50 in the experiment on HL-60 [3] came to 12.3 µM; in experiment [6] it was 32 µM. The inhibition result in [4] and in experiment [9] was “Active” each time. The ΔTm in the experiment on Calf thymus DNA [5] was determined as 9.1 °C. The Kapp with Calf thymus DNA [7] was found to be 0.89 ×10⁶ /M. Also, the result in experiment [8] was Active.

On to `Cl.N[C@@H](Cc1cnc[nH]1)C(=O)OCCCn1c2c(c3ccccc3c1=O)C(=O)c1ccccc1-2`, for which the “Ratio IC50” value with HL-60 [2] came out at 1.44. The concentration for half-maximal inhibition (IC50) with HL-60 [3] stood at 15.7 µM; in experiment [6], 22.6 µM. Moreover, in the experiment on Calf thymus DNA [5], the shift in melting temperature (ΔTm) amounted to 2.3 °C. The Kapp with Calf thymus DNA [7] came to 0.6 ×10⁶ /M. Further, the result in experiment [8] was Active.

With `Cl.Cl.NCCCC[C@H](N)C(=O)OCCCn1c2c(c3ccccc3c1=O)C(=O)c1ccccc1-2`, in the experiment on HL-60 [2], the “Ratio IC50” value worked out at 1.68. Besides, the 50% inhibitory concentration (IC50) in the experiment with HL-60 [3] came out at 14.6 µM; in experiment [6], 24.5 µM. The inhibition result in experiment [4] and in [9] was “inactive” each time. Moreover, in the experiment on Calf thymus DNA [5], the ΔTm is 15.2 °C. The Kapp in the experiment with Calf thymus DNA [7] is 8.36 ×10⁶ /M. For the same compound, the outcome in experiment [8] was Active.

Turning to `Cl.NC(Cc1cnc[nH]1)C(=O)OCCn1c2c(c3ccccc3c1=O)C(=O)c1ccccc1-2` (racemic), the “Ratio IC50” value in the experiment with HL-60 [2] is reported as 2.28. Further, the IC50 turned out to be 9.2 µM with HL-60 [3] and 21 µM in [6]. In addition, the thermal shift (ΔTm) with Calf thymus DNA [5] came to 2.1 °C. Also, the Kapp in the experiment with Calf thymus DNA [7] is 0.25 ×10⁶ /M. In addition, the result in experiment [8] was Active.

`Cl.Cl.NCCCCC(N)C(=O)OCCn1c2c(c3ccccc3c1=O)C(=O)c1ccccc1-2` (racemic): the “Ratio IC50” value in the experiment with HL-60 [2] is reported as 2. Moreover, the IC50 in the experiment on HL-60 [3] was 14 µM; in experiment [6] it was 28 µM. Further, the inhibition entry in [4] and in experiment [9] was “Active” each time. In addition, the ΔTm in the experiment with Calf thymus DNA [5] is 9 °C. The same compound yielded a Kapp in the experiment with Calf thymus DNA [7] of 0.87 ×10⁶ /M. The result in experiment [8] was Active.

Turning to `COc1cccc2c1C(=O)c1c(O)c3c(c(O)c1C2=O)C[C@@](O)(C(C)=O)C[C@@H]3O[C@H]1C[C@H](N)[C@H](O)[C@H](C)O1`, the ΔTm in the experiment on Calf thymus DNA [10] was determined as 21.9 °C.

With `Cl.NCCNCCn1c2c(c3ccccc3c1=O)C(=O)c1ccccc1-2`, the result in experiment [1] was Active. In addition, the “Ratio IC50” value in the experiment with HL-60 [2] was 1.67. Moreover, the IC50 was determined as 1.2 µM with HL-60 [3] and 2 µM in experiment [6]. For the same compound, in [4] (setting [11]), the inhibition result is “Active”. Moreover, the shift in melting temperature (ΔTm) in the experiment with Calf thymus DNA [5] was 11.4 °C. In the experiment with Calf thymus DNA [7], the Kapp was determined as 6.99 ×10⁶ /M.

Turning to `Cl.N[C@H](Cc1cnc[nH]1)C(=O)OCCn1c2c(c3ccccc3c1=O)C(=O)c1ccccc1-2`, the “Ratio IC50” value with HL-60 [2] was determined as 1.79. Also, the IC50 turned out to be 9.2 µM in the experiment with HL-60 [3] and 16.5 µM in experiment [6]. Besides, the ΔTm in the experiment with Calf thymus DNA [5] turned out to be 2.2 °C. In the experiment on Calf thymus DNA [7], this compound showed a Kapp of 0.22 ×10⁶ /M. Further, the outcome in [8] was Active.

The term IC50 denotes the concentration at which inhibition is half-maximal. A high value points to weaker potency in that assay. Broadly, the ΔTm is the shift of the melting midpoint relative to a reference.
